Experimental findings from ChEMBL document CHEMBL1131603, “Synthesis and biological activity of chimeric structures derived from the cytotoxic natural compounds dolastatin 10 and dolastatin 15” (J Med Chem, 1998) are described below.

The test system of test [1] is HT-29. In words: Selectivity was evaluated [Selectivity = IC50 / IC50 of Dolastatin] against HT-29 cell line. It counts as functional, Homo sapiens. Summed up:
(§1)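 HT-29 cells grown in RPMI 1640 with 10% fetal calf serum, 2 mM glutamine, antibiotics and 10 mM HEPES (pH 7.4). Exposed for 96 h to nine serial dilutions in triplicate; growth read by microculture tetrazolium assay. IC50 is the concentration lowering optical density 50% versus untreated controls; ratio is compound IC50 over parent dolastatin IC50.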

Test [2] deals with L1210. Briefly: Inhibitory activity against growth of L1210 cell line. It counts as functional, cell-based. Particulars: Mus musculus. Summed up:
(§2)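 L1210 murine leukemia cells in RPMI 1640 with 10% fetal calf serum, 2 mM glutamine, antibiotics and 10 mM HEPES (pH 7.4). Treatment lasted 48 h at nine serial dilutions in triplicate, with a microculture tetrazolium read-out. IC50 gives 50% optical density reduction versus untreated cells; ratio is compound IC50 divided by parent dolastatin IC50.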

Test [3] concerns MCF7. Briefly: Inhibitory activity against growth of MCF-7 cell line. The format is functional, cell-based. Particulars: Homo sapiens. Summed up:
(§3)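 For MCF7 cells, cultured in supplemented RPMI 1640 (10% fetal calf serum, 10 mM HEPES, pH 7.4), exposure ran 168 h to nine serial dilutions in triplicate. Viability was read by microculture tetrazolium assay. IC50 is the concentration halving optical density relative to untreated controls; ratio is compound IC50 over parent dolastatin IC50.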

For test [4], the system named is L1210. In words: Selectivity was evaluated [Selectivity = IC50 / IC50 of Dolastatin] against L1210 cell line. It counts as functional, Mus musculus. In outline:
as §2

For test [5], the system named is MCF7. In words: Selectivity was evaluated [Selectivity = IC50 / IC50 of Dolastatin] against MCF-7 cell line. The format is functional, Homo sapiens. In outline:
as §3

Another test has as its target Tubulin (Bos taurus, UniProt Q6B856+Q862L2+Q862F3). In words: In vitro inhibition of tubulin polymerization measured as turbidity formed by centrifugation. The format is protein assay. In outline:
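Microtubule protein purified from bovine brain by assembly (37 °C)/disassembly (0 °C) cycles in MES buffer (pH 6.6) with glycerol and GTP; used at 2 mg/mL with 1 mM GTP. Compounds added in DMSO; assembly started by temperature jump from 4 to 37 °C and followed by turbidity at 350 nm. IC50 taken as concentration giving 50% inhibition of assembly rate.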

Test [6] has as its system HT-29. In words: Inhibitory activity against growth of HT-29 cell line. The format is functional, cell-based. Particulars: Homo sapiens. In outline:
as §1

Where a SMILES comes first, the peptide text is derived from it. [ ]: non-standard residue; d: D form. The star is where a group is joined. X2 = COC1=CC(=O)N(C(=O)[C@@H](O*)C(C)C)[C@H]1Cc1ccccc1; Dolaproine = CO[C@@H]([C@@H]1CCCN1)[C@@H](C)C(=O)O; NMe2Val = CC(C)[C@@H](C(=O)*)N(C)C; X1 = c1ccc(CC(N*)c2nccs2)cc1; NMeV = CN[C@H](C(=O)O)C(C)C

Usually IC50 stands for the concentration that inhibits the measured activity by half. A lower IC50 goes with inhibition by little substance. For `CC[C@H](C)[C@@H]([C@@H](CC(=O)N1CCC[C@H]1C(=O)O[C@H](C(=O)N1C(=O)C=C(OC)[C@@H]1Cc1ccccc1)C(C)C)OC)N(C)C(=O)[C@@H](NC(=O)[C@H](C(C)C)N(C)C)C(C)C`, the Selectivity was found to be 1365 in the test with HT-29 [1], 12 with L1210 [4] and 5 with MCF7 [5]. The IC50 was found to be 1.58 nM in the test with L1210 [2], 0.19 nM in the test with MCF7 [3], 3.6 µM on Tubulin and 396 nM with HT-29 [6].
Regarding `CO[C@H]([C@@H](C)C(=O)NC(Cc1ccccc1)c1nccs1)[C@@H]1CCCN1C(=O)[C@@H]1CCCN1C(=O)[C@H](C(C)C)N(C)C(=O)[C@@H](NC(=O)[C@H](C(C)C)N(C)C)C(C)C` (some centres undefined) (NMe2Val-V[NMeV]P[Dolaproine]-X1), the Selectivity with HT-29 [1] came to 190; in the test on L1210 [4] it was 90; in the test with MCF7 [5], 83. The IC50 in the test with L1210 [2] came out at 2.72 nM; in the test on MCF7 [3], 2.48 nM; at Tubulin, 13 µM; with HT-29 [6], 11.4 nM.
As to `COC1=CC(=O)N(C(=O)[C@@H](OC(=O)[C@@H]2CCCN2C(=O)[C@@H]2CCCN2C(=O)[C@H](C(C)C)N(C)C(=O)[C@@H](NC(=O)[C@H](C(C)C)N(C)C)C(C)C)C(C)C)[C@H]1Cc1ccccc1` [DOLASTATIN 15] (NMe2Val-V[NMeV]PP-X2), the IC50 stood at 0.13 nM with L1210 [2], 0.04 nM in the test on MCF7 [3], 17 µM against Tubulin and 0.29 nM with HT-29 [6].
Take `CC[C@H](C)[C@@H]([C@@H](CC(=O)N1CCC[C@H]1[C@H](OC)[C@@H](C)C(=O)N[C@@H](Cc1ccccc1)c1nccs1)OC)N(C)C(=O)[C@@H](NC(=O)[C@H](C(C)C)N(C)C)C(C)C` [DOLASTATIN-10]: the IC50 with MCF7 [3] came to 0.03 nM; against Tubulin it was 2.2 µM.
As for `CC[C@]1(O)C[C@H]2CN(CCc3c([nH]c4ccccc34)[C@@](C(=O)OC)(c3cc4c(cc3OC)N(C=O)[C@H]3[C@@](O)(C(=O)OC)[C@H](OC(C)=O)[C@]5(CC)C=CCN6CC[C@]43[C@@H]65)C2)C1` [VINCRISTINE], the IC50 was 0.73 nM in the test on L1210 [2], 0.84 nM with MCF7 [3], 1.8 µM at Tubulin and 2.06 nM in the test on HT-29 [6].
